Consider 6 compounds from paper PMC9939360 (Acta Pharmaceutica Sinica. B, 2022).

Structures are written as SMILES. Read-outs that look alike come from different tables or passages of the source. Marks after values point to notes of the source that are not given here.

In data set [1] the target is T1, hM4 mAChR (Homo sapiens, UniProt P08173).
T1 sequence (P08173 1-479): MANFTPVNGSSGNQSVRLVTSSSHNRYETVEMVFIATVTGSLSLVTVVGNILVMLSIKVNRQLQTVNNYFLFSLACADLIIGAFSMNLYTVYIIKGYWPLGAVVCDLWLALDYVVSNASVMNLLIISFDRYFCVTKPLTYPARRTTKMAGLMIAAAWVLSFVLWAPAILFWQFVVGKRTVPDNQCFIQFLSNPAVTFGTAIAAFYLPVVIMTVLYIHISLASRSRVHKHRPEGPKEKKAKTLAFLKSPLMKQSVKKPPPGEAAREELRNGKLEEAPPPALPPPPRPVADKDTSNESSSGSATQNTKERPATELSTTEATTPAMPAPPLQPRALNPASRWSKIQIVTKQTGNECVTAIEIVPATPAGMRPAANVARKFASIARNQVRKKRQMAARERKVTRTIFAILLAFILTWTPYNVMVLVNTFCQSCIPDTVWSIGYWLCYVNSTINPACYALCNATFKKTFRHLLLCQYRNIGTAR
In words: [35S]-GTPγS binding assay with ACh, operational model of allosterism. The format is biochemical. To be noted: mean ± SEM; for LogβACh (logarithm of the activation cooperativity factors between ACh and M4-PAMs): determined by subtracting (α) from the (αβ) parameters; for LogαβACh (logarithm of the operational functional cooperativity factors between ACh and M4-PAMs) / Logτ (logarithm of the operational efficacy parameter of M4-PAMs as allosteric agonists): hM4 membranes. The gist of the method:
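Membranes from FlpInCHO cells stably expressing wild-type human M4, 15 μg per assay, preincubated 60 min at 30 °C with 10 μmol/L GDP and ACh (10 nmol/L–10 mmol/L), with or without M4-PAMs (0.1–10 μmol/L). [35S]GTPγS (1 nmol/L, as added) then given for 30 min at 30 °C. Bound label collected on GF/B filters and counted by scintillation. Data fitted to an operational model of allosterism and agonism.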

The target of data set [2] is T1, hM4 mAChR. The format is binding. To be noted: for LogαACh (logarithm of the binding cooperativity factor between M4-PAMs and ACh): CHO cells stably expressing hM4, mean ± SEM. The gist of the method: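 Intact FlpIn CHO cells stably expressing human M4 were grown in DMEM/5% FBS, plated at 20,000 per well and grown overnight at 37 °C. After PBS washes, cells were incubated with an ACh concentration series, with or without increasing test compound concentrations, plus [3H]-NMS (~0.1 nmol/L). Atropine (10 μmol/L) defined nonspecific binding. Cells were washed with ice-cold 0.9% NaCl and counted by scintillation. KB and α came from an allosteric ternary complex model fit.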

Another data set concerns M1, M2, M3 and M5. Put plainly: Tango assay, selectivity over other muscarinic subtypes. Format: cell-based. The procedure, abridged: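 HEK293 cells stably carrying a tTA-dependent luciferase reporter and a β-arrestin2–TEV fusion were kept in DMEM/10% FBS with puromycin and hygromycin B at 37 °C, 5% CO2. They were transfected, then replated on day 3 at 15,000–20,000 cells/well on poly-L-lysine. On day 4 test compound was added in HEPES/1× HBSS buffer, pH 7.4. On day 5, Bright-Glo luminescence was read after 15–20 min at room temperature (RLU). Carbachol served as reference agonist.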

The test system of data set [3] is M4. As to conditions: rhesus monkeys; cited from earlier work.
Data set [4] deals with M4. To be noted: humans; cited from earlier work.

Consider `CN1Cc2ccc(-c3nc(C#N)ccc3-c3cnn(CC4CCCC4)c3)cc2C1=O` [Compound 8, 5-(1-(cyclopentylmethyl)-1H-pyrazol-4-yl)-6-(2-methyl-3-oxoisoindolin-5-yl)picolinonitrile], for which, on hM4 mAChR [1], the “LogβACh (logarithm of the activation cooperativity factors between ACh and M4-PAMs)” value (“LogβACh” for short) is reported as 0.1 ± 0.3; the “LogαβACh (logarithm of the operational functional cooperativity factors between ACh and M4-PAMs)” value (from here on “LogαβACh”) amounted to 1.9 ± 0.2; the “Logτ (logarithm of the operational efficacy parameter of M4-PAMs as allosteric agonists)” value (shortened to “Logτ”) is on record as 0.3 ± 0.0. On hM4 mAChR [2], the Kb was 398 nM; the “LogαACh (logarithm of the binding cooperativity factor between M4-PAMs and ACh)” value (“LogαACh” below) is reported as 1.7 ± 0.3.
Consider `Cc1ccc(-c2cnn(CC3CCCC3)c2)c(-c2ccc3c(c2)C(=O)N(C)C3)n1` [Compound 10, 6-(3-(1-(cyclopentylmethyl)-1H-pyrazol-4-yl)-6-methylpyridin-2-yl)-2-methylisoindolin-1-one], for which, on hM4 mAChR [1], the “LogβACh” value came out at 0.4 ± 0.2; the “LogαβACh” value was 2.0 ± 0.2; the “Logτ” value was 0.7 ± 0.0. At hM4 mAChR [2], the Kb is 316 nM; the “LogαACh” value is 1.6 ± 0.2.
As for `Cc1ccc(-c2cnn(CC3CCCC3)c2)c(-c2ccc3c(c2)C(=O)NC3)n1` [Compound 11, 6-(3-(1-(cyclopentylmethyl)-1H-pyrazol-4-yl)-6-methylpyridin-2-yl)isoindolin-1-one], on hM4 mAChR [1], the “LogβACh” value worked out at 0.5 ± 0.3; the “LogαβACh” value is reported as 1.9 ± 0.2; the “Logτ” value is on record as 0.5 ± 0.0. On hM4 mAChR [2], the Kb was 501 nM; the “LogαACh” value was 1.4 ± 0.2.
For `N#Cc1ccc(-c2cnn(CC3CCCC3)c2)c(-c2ccc3c(c2)C(=O)N(CCF)C3)n1` [Compound 12, 5-(1-(cyclopentylmethyl)-1H-pyrazol-4-yl)-6-(2-(2-fluoroethyl)-3-oxoisoindolin-5-yl)picolinonitrile], on hM4 mAChR [1], the “LogβACh” value is 1.1 ± 0.2; the “LogαβACh” value is 2.5 ± 0.1 ^f; the “Logτ” value came out at 0.5 ± 0.0. Also, in the data set on M1, M2, M3 and M5, the “selectivity over other muscarinic acetylcholine receptor subtypes” value is reported as “selective”. At hM4 mAChR [2], the Kb was 398 nM; the “LogαACh” value worked out at 1.4 ± 0.1.
For `N#Cc1ccc(-c2cnn(CC3CCCC3)c2)c(-c2ccc3c(c2)C(=O)N(CCCF)C3)n1` [Compound 13, 5-(1-(cyclopentylmethyl)-1H-pyrazol-4-yl)-6-(2-(3-fluoropropyl)-3-oxoisoindolin-5-yl)picolinonitrile], on hM4 mAChR [1], the “LogβACh” value is 0.8 ± 0.2; the “LogαβACh” value is 2.4 ± 0.2 ^f; the “Logτ” value stood at 0.6 ± 0.0. On hM4 mAChR [2], the Kb was 398 nM; the “LogαACh” value is reported as 1.6 ± 0.2.
Take `CC1(Cn2cc(-c3ccc(C#N)nc3-c3ccc4c(c3)C(=O)N([11CH3])C4)cn2)CCCC1` [[^11C]MK-6884]: the “peak striatal SUV” value is on record as “ca. 1.2” with M4 [3] and “ca. 2.5” with M4 [4].
